From PubChem
DNMT1 block = human DNMT1 methyltransferase inhibitors, primary screen, biochemical, molecular beacon, fluorescence, HinP1I cleavage, uHTS | inhibition (reported as % activation of signal), % at 10 µM | 0.83% of 360,000 active; in the data active = inhibition above about 50%
SUMO1-SIM PPI = modulators of SUMO1 protein-protein interactions, primary screen, biochemical, uHTS; SUMO1 binding to a labelled peptide, TR-FRET, 1 h; inhibition, % at 20 µM; 0.33% of 360,000 active; in the data active = inhibition above about 37%
Target sequence (P63165 whole entry, looked up): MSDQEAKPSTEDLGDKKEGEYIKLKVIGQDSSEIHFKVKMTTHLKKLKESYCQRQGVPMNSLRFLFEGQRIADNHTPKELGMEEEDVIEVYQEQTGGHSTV
Scp1 inh = Scp-1 phosphatase inhibitors, primary screen, biochemical, colorimetric, uHTS. Carboxy-terminal domain RNA polymerase II polypeptide A small phosphatase 1 (Homo …. 0.88% of 340,000 active. inhibition, % at 20 µM. Recombinant Scp1, phosphopeptide, malachite green phosphate absorbance;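 active = inhibition above about 50% at 20 µM, limit read from the data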
Target sequence (Q9GZU7 76-261 limits assumed): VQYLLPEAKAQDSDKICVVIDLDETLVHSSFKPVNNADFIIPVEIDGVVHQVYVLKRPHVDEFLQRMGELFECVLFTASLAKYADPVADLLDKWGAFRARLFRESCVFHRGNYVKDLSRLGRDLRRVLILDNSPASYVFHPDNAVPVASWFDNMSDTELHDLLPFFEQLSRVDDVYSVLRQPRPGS
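Test system: SCP-1 phosphatase catalytic domain, residues 76-261; measured by: colorimetric phosphate reagent with accelerator and stabiliser, absorbance at 630 nm; timing: enzyme reaction 45 min at room temperature, colour 5 min, stabilisation 30 min; also added: Phosphorylated 17-residue peptide substrate; compound dosing: one concentration, 20 µM, with 1.0% DMSO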
LMPTP inh = LMPTP phosphatase inhibitors, primary screen, biochemical, fluorescence intensity, uHTS; Low molecular weight phosphotyrosine protein phosphatase (Homo sapiens), P24666; recombinant LMPTP-A, OMFP fluorogenic substrate; inhibition, % at 20 µM; 0.22% of 360,000 active; AID 651560, 2012;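 active = compounds that cut the enzyme signal by at least half of the control window in the single-dose screen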
Target sequence (P24666 whole entry, looked up): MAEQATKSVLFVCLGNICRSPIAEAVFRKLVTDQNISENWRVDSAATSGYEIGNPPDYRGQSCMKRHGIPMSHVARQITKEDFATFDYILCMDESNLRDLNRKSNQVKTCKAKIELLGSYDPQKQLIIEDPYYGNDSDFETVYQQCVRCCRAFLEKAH
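material = LMPTP-A | quantity = 0.625 nM enzyme | reagent = OMFP substrate, 400 µM final | buffer or medium = Bis-Tris pH 6.0, DTT, detergent | detection = endpoint fluorescence intensity from OMFP dephosphorylation | dosing = single 20 µM dose | read-out basis = % inhibition relative to no-enzyme and uninhibited control wells | control set = no-enzyme and uninhibited controls | timing = 50 min at room temperature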
STEP inh = STEP phosphatase inhibitors, primary screen, biochemical, fluorescence intensity, uHTS. inhibition, % at 20 µM. AID 588621, 2011. recombinant STEP, OMFP fluorogenic substrate. 0.25% of 360,000 active. Tyrosine-protein phosphatase non-receptor type 5 (Homo sapiens), P54829;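 active = inhibition at 20 µM, scaled per plate between control wells, above about 37%, limit read from the data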
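Measure: Control-normalized % inhibition with plate pattern correction | Test system: STEP phosphatase, cell-free reaction | Medium: pH 6.0 Bis-Tris with DTT and Tween 20 | Technique: Fluorescence, 480/540 nm | Times: Reaction 20 min, ambient temperature | Doses: Single compound dose of 20 µM, 1% DMSO final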
Scp1 confirm = Scp-1 phosphatase inhibitors, retest, confirmation, biochemical, colorimetric, single concentration; inhibition, % at 20 µM; 61% of 2,500 active; AID 540281, 2011; recombinant SCP-1 catalytic domain, phosphate release, malachite green absorbance; shares compounds with Scp1 inh
MG interference = colorimetric readout interference by compounds, confirmation, artefact control for Scp-1 inhibitor project, biochemical, single concentration; shares compounds with Scp1 inh; Colorimetric interference counterscreen, malachite green absorbance 630 nm; apparent inhibition (interference), % at 20 µM; 2,500 tested, under 10 active; AID 540313, 2011;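 also: compounds added after enzyme reaction finished so only phosphate colour detection is probed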
Scp-1 Tm shift = Scp-1 binding by thermal shift, confirmation, orthogonal assay for Scp-1 inhibitor project, biophysical, differential scanning fluorimetry; shares compounds with Scp1 inh; Recombinant SCP1, Sypro Orange thermal shift Tm; thermal shift relative to vanadate control, % at 40 µM; 25% of 1,500 active; AID 540329, 2011;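 active = substances whose mean melting-temperature shift, as a percentage of the reference inhibitor's shift, reaches about 5.3%, limit read from the data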
Each line names hits and unclear results; the compound was inactive in the other large screens (follow-up assays come after a bar, where shown). Shown are actives, neighbours in structure and some others; about 1.7% of the full set was active somewhere.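 The calls were made as follows, unless noted: active = inhibition of at least 30% at 20 µM; inactive = the rest.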

C[C@H](CCC(=O)O)[C@H]1CC[C@H]2[C@@H]3CC[C@@H]4C[C@H](O)CC[C@]4(C)[C@H]3CC[C@]12C	Scp1 inh 58 | Scp1 confirm 56 | MG interference inactive | Scp-1 Tm shift inactive
Cc1ccc(S(=O)(=O)NC(C)CCc2ccccc2)cc1C(N)=O (centres undefined)	none | Scp1 confirm inactive | MG interference inactive
COc1ccc(C(CC(=O)N2CCCC2)c2c(OC)cc(OC)c3c(-c4ccccc4)cc(=O)oc23)cc1 (centres undefined)	DNMT1 block 94, Scp1 inh 67 | Scp1 confirm 59 | MG interference inactive | Scp-1 Tm shift inactive
Cn1cc(SCC(=O)NCc2ccc(F)cc2)c2ccccc21	none
Cc1nc2c(c(=O)n1CCC1=CCCCC1)c1nc3ccccc3nc1n2/N=C/c1ccccc1	none
Cc1ccc(N2CC(C(=O)NCc3n[nH]c(=O)c4ccccc34)CC2=O)cc1 (centres undefined)	none
Cc1cc(N2CCN(S(=O)(=O)c3ccc(Cl)cc3)CC2)c2ccccc2n1	none
COC(=O)c1cc(O)cc(OC)c1Oc1cc(C)cc(O)c1C(=O)O	SUMO1-SIM PPI 44.0, Scp1 inh 58.2
C/C(=N\NC(=O)c1ccncc1)c1ccc(N2CCOCC2)cc1	none
CCOc1ccccc1NC(=O)N1CCC(NC(=O)c2cccc(C)c2)CC1	Scp1 inh 99.3 | Scp1 confirm 67.2 | MG interference inactive | Scp-1 Tm shift inactive
CC(=O)N1CCN(Cc2cc(=O)oc3ccccc23)CC1	none (no result: Scp1 inh)
O=c1cc(-c2ccncc2)oc2c1ccc1ccccc12	none
Cc1ccc(NC(=O)CN(C)C(=O)CSc2nnc(C)s2)cc1	none
CC(C)(c1cc(Br)c(O)c(Br)c1)c1cc(Br)c(O)c(Br)c1	none
CS(=O)(=O)NCCSCc1ccco1	Scp1 inh 98 | Scp1 confirm 64 | MG interference inactive | Scp-1 Tm shift inactive
CCCCNc1c(-c2ccc(OC)c(SC3CCCCC3)c2)nc2ccc(C)cn12	none
CCc1nnc(NC(=O)CC(C)c2ccccc2)s1 (centres undefined)	Scp1 inh 58 | Scp1 confirm inactive | MG interference inactive
CSc1ccccc1NC(=O)CN(C)CC(=O)c1[nH]c(C)c(C(C)=O)c1C	Scp1 inh 101.4 | Scp1 confirm inactive | MG interference inactive
O=C(CSc1nnc(COc2ccccc2)n1Cc1ccco1)NCc1ccco1	Scp1 inh 88 | Scp1 confirm 67 | MG interference inactive | Scp-1 Tm shift inactive
Nc1cccc(N2C(=O)c3cccc4c(N)ccc(c34)C2=O)c1	none
COc1ccc(NC(=O)C2Cc3c(-c4cccc(C(C)=O)c4)ccnc3O2)cn1 (centres undefined)	none (no result: Scp1 inh)
Oc1cccnc1CCc1ccccc1	none
Cc1ccc(S(=O)(=O)CCC(=O)N2CCN(c3ccc([N+](=O)[O-])cc3)CC2)cc1	Scp1 inh 59 | Scp1 confirm inactive | MG interference inactive
Cc1ccc(NC(=O)CSc2nnc(CNC(=O)c3cccs3)o2)c(C)c1	none
Cc1ccc(-c2ccc(C3C(C#N)=C(N)Oc4n[nH]c(C)c43)o2)cc1 (centres undefined)	none
CCOn1c(=O)c(-c2cccc3ccccc23)[n+]([O-])c2ccccc21	Scp1 inh 58 | Scp1 confirm inactive | MG interference inactive
